The values below come from publication PMC7392372 (Bioorganic & medicinal chemistry letters, 2018).

One data set concerns the target BRD4 (BD1,2) (Homo sapiens, UniProt O60885). The data set is described as follows: BROMOScan competitive binding affinity, BRD4. The settings on record: for fold improvement in Kd values: relative to smaller 2-substitutions (13, 14); for fold decrease of potency in binding affinity (Kd): relative to 17.
Data set [1] is described as follows: Pharmacokinetics in CD-1 mice. The class given is in vivo. The settings on record: po 10 mg/kg, n=3. The method, boiled down: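 CD-1 mice received a single 10 mg/kg oral dose, n = 3. AUC0−∞ (h·ng/mL) was reported together with t1/2, Cmax, Vss, CLp and F%. For oral bioavailability, an intravenous arm dosed at 2 mg/kg was also run.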

Regarding `Cc1noc(C)c1-c1ccc2nc(N(C)CCN(C)C)nc(NCc3cccc(Cl)c3)c2c1` [compound 15], the “fold improvement in Kd values” at BRD4 (BD1,2) is on record as ~ 20 fold. Still for that read-out and setting: with `Cc1noc(C)c1-c1ccc2nc(N3CCN(C)CC3)nc(NCc3cccc(Cl)c3)c2c1` [compound 16] the figure was ~ 20 fold. With `Cc1noc(C)c1-c1ccc2c(NCc3cccc(Cl)c3)nc(N3CCN(CCN(C)C)CC3)nc2c1` [compound 40], the “fold decrease of potency in binding affinity (Kd)” value at BRD4 (BD1,2) is recorded as ~ 12 fold. For the compound `CN(C)CCN1CCN(c2nc(NCc3cccc(Cl)c3)c3cc(-c4ccc(=O)n(C)c4)ccc3n2)CC1` [compound 48], the “AUC0−∞” value in data set [1] was “no exposure”. As to `Cc1noc(C)c1-c1ccc2nc(N3CCN(CCN(C)C)CC3)nc(NCc3ccc(Cl)cc3)c2c1` [compound 51], the “fold decrease of potency in binding affinity (Kd)” value at BRD4 (BD1,2) is ~ 9 fold. The same measure, in the same setting: next, `Cc1noc(C)c1-c1ccc2nc(N3CCN(CCN(C)C)CC3)nc(N(C)Cc3cccc(Cl)c3)c2c1` [compound 57]: 2–3 fold.
